Published values collected from several papers.
Protocols differ between the studies behind these lines.
SRD5A1: 3-oxo-5-alpha-steroid 4-dehydrogenase 1 (SRD5A1, Homo sapiens, UniProt P18405)
HTR2A: 5-hydroxytryptamine receptor 2A (HTR2A, Homo sapiens, UniProt P28223)

Structure (SMILES)	target	effect on	mode	method	cells	concentration	inhibition [%]
Cc1cc(F)cc2c(CCC(=O)N[C@@H]3C(=O)NC[C@H]3O)c(-c3ccc(F)cc3)[nH]c12	Cannabinoid receptor 1 (CNR1, Homo sapiens, UniProt P21554)	cell-free assay				10 µM	-2
CC(=O)Oc1ccc(C=CC(=O)O)cc1OC(C)=O	SRD5A1	enzyme activity in cells	inhibitor		HaCaT	50 µM	12.2
NC/C(=C\F)COc1cccc(Cn2c(=S)[nH]c(=O)c3[nH]cnc32)c1	Hepatic sodium/bile acid cotransporter (SLC10A1, Homo sapiens, UniProt Q14973)	transporter uptake	inhibitor			30 µM	< 50
CC[N+]1(C)CCc2cc(OC)c(OC)c3c2C1Cc1cccc(OC)c1-3 (stereo not shown)	HTR2A	ligand displacement		radioligand		10 µM	3
Cc1cc(O)c(-c2ccc([C@@H](C)CN(C)C)cc2)c2c1[nH]c(=O)c1sccc12	Serine/threonine-protein kinase VRK2 (VRK2, Homo sapiens, UniProt Q86Y07)	enzyme activity	inhibitor			0.1 µM	3.23
COC(=O)C=Cc1ccc(OC)c(OC)c1	SRD5A1	enzyme activity in cells	inhibitor		HaCaT	50 µM	26.1
C#Cc1cc(-c2cc(Nc3nc(N[C@@H](C)c4ccc(F)cn4)ncc3Cl)n[nH]2)ccc1C=O	Cytoplasmic tyrosine-protein kinase BMX (BMX, Homo sapiens, UniProt P51813)	enzyme activity	inhibitor			0.2 µM	70.8
COc1cc2c3c(c1OC)-c1c(OC)ccc(NC(C)=O)c1CC3N(C)CC2 (stereo not shown)	HTR2A	ligand displacement		radioligand		10 µM	9
COC(=O)C=Cc1ccc(OC(C)=O)c(OC(C)=O)c1	SRD5A1	enzyme activity in cells	inhibitor		HaCaT	50 µM	25.1
CCN1/C(=C/C(C)=O)Sc2ccc(F)cc21	Endothelin-1 receptor (EDNRA, Homo sapiens, UniProt P25101)	ligand displacement		radioligand		10 µM	9.86
